Laboratory results: ChEMBL document CHEMBL4699593, “Identification of 2,4-Disubstituted Imidazopyridines as Hemozoin Formation Inhibitors with Fast-Killing Kinetics and In Vivo Efficacy in the Plasmodium falciparum NSG Mouse Model” (J Med Chem, 2020)
Converted amounts (≈) assume the structure as drawn. The source made the active and inactive calls. The rule behind the calls is not given here.

Assays:
[1] = Dose normalized AUC (0 to 24 hrs) in Plasmodium falciparum 3D70087/N9 infected NSG mouse at 50 mg/kg, po by LC-MS/MS analysis; format: ADME, organism-based; conditions: in vivo
Outline: (§1)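 Oral (PO) dosing of NSG (NODscidIL2Rγnull) mice infected with P. falciparum. Cmax and AUC0–24 are taken from the infected-mouse PK analysis and are also expressed divided by dose.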

[2] = system: Plasmodium falciparum; assay: Antimalarial activity against asexual ring stage of Plasmodium falciparum NF54 measured after 24 hrs by [3H]hypoxanthine incorporation assay; format: functional, organism-based
Outline: (§2)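 Tested on a synchronized asexual blood-stage culture of P. falciparum, with IC50 determined separately for the ring and the schizont stage.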

[3] = Tmax in Plasmodium falciparum 3D70087/N9 infected NSG mouse at 100 mg/kg, po by LC-MS/MS analysis; format: ADME, organism-based; conditions: in vivo
Outline: (§3)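 P. falciparum-infected NSG mice received escalating single oral doses of 1.5, 5, 15, 50 and 100 mg/kg.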

[4] = Selectivity index, ratio of CC50 for cytotoxicity against CHO cells assessed as reduction in cell viability to IC50 for antiplasmodial activity against multidrug-sensitive Plasmodium falciparum NF54 assessed as reduction in parasite growth; format: toxicity, cell-based; conditions: hamster, read-out: Ratio CC50/IC50
[5] = Tmax in Plasmodium falciparum 3D70087/N9 infected NSG mouse at 5 mg/kg, po by LC-MS/MS analysis; format: ADME, organism-based; conditions: in vivo; outline: as §3
[6] = system: Plasmodium falciparum; assay: Antimalarial activity against Plasmodium falciparum 3D70087/N9 infected in NOD-SCID IL2Rgamma null mouse assessed as parasitemia at 100 mg/kg, po qd administered for 4 days measured on day 6 post-infection by microscopy based flow cytometry; format: functional, organism-based; conditions: time 4.0 day
[7] = system: Plasmodium falciparum; assay: Antimalarial activity against asexual blood stage Plasmodium falciparum assessed as time required to show 99.9% reduction of parasitemia at 10 times IC50; format: functional
[8] = Lipophilicity, log D of compound at pH 7.4; format: physicochemical; conditions: buffer
[9] = Lipophilicity, log D of compound at pH 6; format: physicochemical; conditions: buffer
[10] = Dose normalized AUC (0 to 24 hrs) in Plasmodium falciparum 3D70087/N9 infected NSG mouse at 5 mg/kg, po by LC-MS/MS analysis; format: ADME, organism-based; conditions: in vivo; outline: as §1
[11] = Cmax in Balb/C mouse at 2 mg/kg, iv by LC-MS/MS analysis; format: ADME, organism-based; design: route intravenous, dose 2 mg/kg; conditions: in vivo
Outline: (§4)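 Healthy Balb/c mice dosed i.v. or orally. Parameters come from non-compartmental analysis of compound concentration over time. […] Clearance is blood clearance (CL_b).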

[12] = system: Plasmodium falciparum; assay: Antimalarial activity against Plasmodium falciparum 3D70087/N9 infected in NOD-SCID IL2Rgamma null mouse assessed as parasitemia at 50 mg/kg, po qd administered for 4 days measured on day 6 post-infection by microscopy based flow cytometry; format: functional, organism-based; conditions: time 4.0 day
Outline: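 NSG mice were infected with P. falciparum and given oral compound once daily for 4 days at 50 mg/kg, starting three days after inoculation. Parasitemia was followed to day 6 post-infection against the limit of detection.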

[13] = system: Plasmodium falciparum; assay: Antiplasmodial activity against early ring-stage synchronized Plasmodium falciparum assessed as increase in free heme after 32 hrs by Giemsa-staining based haemocytometric counting method; format: functional, organism-based
Outline: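 Whole-parasite cell fractionation assay run as a dose response. Free heme and hemozoin were measured intracellularly across increasing compound concentrations.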

[14] = biological target: Voltage-gated inwardly rectifying potassium channel KCNH2 (Homo sapiens, UniProt Q12809); assay: Inhibition of human ERG by patch clamp method
Voltage-gated inwardly rectifying potassium channel KCNH2, sequence (Q12809 whole entry): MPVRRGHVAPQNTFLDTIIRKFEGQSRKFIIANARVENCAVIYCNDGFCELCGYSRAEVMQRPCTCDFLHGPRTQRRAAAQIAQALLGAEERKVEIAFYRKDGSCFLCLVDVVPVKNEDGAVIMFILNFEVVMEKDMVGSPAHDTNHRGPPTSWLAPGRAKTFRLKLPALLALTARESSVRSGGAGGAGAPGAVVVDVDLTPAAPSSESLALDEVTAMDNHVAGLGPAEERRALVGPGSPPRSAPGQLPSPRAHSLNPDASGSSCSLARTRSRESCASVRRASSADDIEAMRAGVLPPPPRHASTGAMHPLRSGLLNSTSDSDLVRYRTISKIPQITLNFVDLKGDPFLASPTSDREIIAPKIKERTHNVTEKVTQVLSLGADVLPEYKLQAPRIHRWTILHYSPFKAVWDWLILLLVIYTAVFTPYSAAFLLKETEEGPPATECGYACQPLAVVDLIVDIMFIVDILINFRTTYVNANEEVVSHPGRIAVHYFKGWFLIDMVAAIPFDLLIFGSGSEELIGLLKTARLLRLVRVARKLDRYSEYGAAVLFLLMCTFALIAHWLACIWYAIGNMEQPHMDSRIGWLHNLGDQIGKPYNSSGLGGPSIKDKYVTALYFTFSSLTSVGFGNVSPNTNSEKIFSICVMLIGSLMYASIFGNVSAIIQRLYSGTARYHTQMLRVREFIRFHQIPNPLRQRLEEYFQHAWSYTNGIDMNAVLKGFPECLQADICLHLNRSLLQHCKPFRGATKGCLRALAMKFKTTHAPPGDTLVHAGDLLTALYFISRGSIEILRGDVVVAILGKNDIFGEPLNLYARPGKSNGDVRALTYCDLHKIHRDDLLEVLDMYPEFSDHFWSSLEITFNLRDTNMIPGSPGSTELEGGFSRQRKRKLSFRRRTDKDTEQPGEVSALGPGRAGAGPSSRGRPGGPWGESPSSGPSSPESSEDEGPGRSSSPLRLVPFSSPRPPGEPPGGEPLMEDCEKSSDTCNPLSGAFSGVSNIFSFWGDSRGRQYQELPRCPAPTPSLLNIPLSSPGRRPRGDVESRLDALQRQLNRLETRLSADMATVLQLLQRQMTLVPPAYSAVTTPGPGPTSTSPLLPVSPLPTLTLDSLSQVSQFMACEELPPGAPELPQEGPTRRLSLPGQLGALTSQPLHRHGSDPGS

[15] = Dose normalized AUC (0 to 24 hrs) in Balb/c mouse at 20 mg/kg, po by LC-MS/MS analysis; format: ADME, organism-based; conditions: in vivo; outline: as §4
[16] = Tmax in Plasmodium falciparum 3D70087/N9 infected NSG mouse at 15 mg/kg, po by LC-MS/MS analysis; format: ADME, organism-based; conditions: in vivo; outline: as §3
[17] = Oral bioavailability in Balb/C mouse at 20 mg/kg by LC-MS/MS analysis; format: ADME, organism-based; conditions: in vivo
Outline: (§5)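 Healthy Balb/c mice were given the compound i.v. or orally. Parameters come from non-compartmental analysis: AUC from 0 h to t_last, blood clearance, volume at steady state, terminal half-life, Tmax. Oral bioavailability F is derived from the i.v. and p.o. data.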

[18] = Ratio of unbound average drug concentration in Balb/c mouse at 20 mg/kg, po measured at 24 hrs to IC50 for antiplasmodial activity against multidrug-sensitive Plasmodium falciparum NF54 asexual blood stage assessed as reduction in parasite growth after 72 hrs by LDH assay; format: organism-based; conditions: in vivo
[19] = Dose normalized Cmax in Plasmodium falciparum 3D70087/N9 infected NSG mouse at 5 mg/kg, po by LC-MS/MS analysis; format: ADME, organism-based; conditions: in vivo; outline: as §3
[20] = Dose normalized AUC (0 to 24 hrs) in Plasmodium falciparum 3D70087/N9 infected NSG mouse at 1.5 mg/kg, po by LC-MS/MS analysis; format: ADME, organism-based; conditions: in vivo; outline: as §1
[21] = Dose normalized Cmax in Plasmodium falciparum 3D70087/N9 infected NSG mouse at 15 mg/kg, po by LC-MS/MS analysis; format: ADME, organism-based; conditions: in vivo; outline: as §1
[22] = Cmax in Plasmodium falciparum 3D70087/N9 infected NSG mouse at 15 mg/kg, po by LC-MS/MS analysis; format: ADME, organism-based; design: route oral, dose 15 mg/kg; conditions: in vivo; outline: as §1
[23] = Tmax in Balb/C mouse at 20 mg/kg, po by LC-MS/MS analysis; format: ADME, organism-based; conditions: in vivo; outline: as §5
[24] = AUC (0 to t) in Balb/C mouse at 2 mg/kg, iv by LC-MS/MS analysis; format: ADME, organism-based; design: dose 2 mg/kg; conditions: in vivo; outline: as §4
[25] = AUC (0 to 24 hrs) in Plasmodium falciparum 3D70087/N9 infected NSG mouse at 50 mg/kg, po by LC-MS/MS analysis; format: ADME, organism-based; design: time < 24 hr, route oral, dose 50 mg/kg; conditions: in vivo; outline: as §1
[26] = Cmax in Plasmodium falciparum 3D70087/N9 infected NSG mouse at 1.5 mg/kg, po by LC-MS/MS analysis; format: ADME, organism-based; design: route oral, dose 1.5 mg/kg; conditions: in vivo; outline: as §1
[27] = system: Plasmodium falciparum; assay: Antiplasmodial activity against multidrug-sensitive asexual blood stage Plasmodium falciparum NF54 strain assessed as reduction in parasite growth after 72 hrs by NBT reagent based LDH assay; format: functional, organism-based; conditions: NF54, 72 h
[28] = Aqueous solubility of compound in phosphate buffer saline at pH 6.5 incubated for 20 hrs under shaking condition by shake-flask method based HPLC-DAD analysis; format: physicochemical; conditions: phosphate buffered saline
Outline: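 Equilibrium aqueous solubility was measured at pH 6.5 using a miniaturized shake-flask method.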

[29] = system: Plasmodium falciparum; assay: Antimalarial activity against asexual schizont stage of Plasmodium falciparum NF54 measured after 24 hrs by [3H]hypoxanthine incorporation assay; format: functional, organism-based; outline: as §2
[30] = system: CHO; assay: Cytotoxicity against CHO cells assessed as reduction in cell viability by MTT assay; format: cell-based, Cricetulus griseus; conditions: chinese hamster
Outline: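 Cytotoxicity was measured in Chinese hamster ovary (CHO) cells and reported as CC50. The selectivity index is CC50 divided by NF54 IC50.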

[31] = system: Hemozoin; assay: Inhibition of beta-hematin formation assessed as reduction in hemozoin formation incubated for 5 hrs by NP40 detergent-mediated assay
Outline: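 Synthetic hemozoin (β-hematin) formation is driven by the detergent Nonidet P-40. Pyridine is then added to detect unreacted hematin. IC50 is derived from this read-out.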

[32] = AUC (0 to 24 hrs) in Plasmodium falciparum 3D70087/N9 infected NSG mouse at 100 mg/kg, po by LC-MS/MS analysis; format: ADME, organism-based; design: time < 24 hr, route oral, dose 100 mg/kg; conditions: in vivo; outline: as §1
[33] = Tmax in Plasmodium falciparum 3D70087/N9 infected NSG mouse at 50 mg/kg, po by LC-MS/MS analysis; format: ADME, organism-based; conditions: in vivo; outline: as §3

## CN1CCN(CC2CCN(c3nccc4[nH]c(-c5cc(F)cc(F)c5)nc34)CC2)CC1
[1]
  AUC/dose: 57 µM·kg·min/mg
[2]
  IC50: 27 nM
[3]
  Tmax: 1 h
[4]
  selectivity ratio: 1040
[5]
  Tmax: 2.5 h
[6]
  Activity: Below limit of detection
[7]
  Time: 31 h
[8]
  logD: 2.6
[9]
  logD: 0.4
[10]
  AUC/dose: 34 µM·kg·min/mg
[11]
  Cmax: 600 nM
[12]
  Activity: Below limit of detection
[13]
  Activity: inactive
[14]
  IC50: > 30000 nM
[15]
  AUC/dose: 60 µM·kg·min/mg
[16]
  Tmax: 6 h
[17]
  bioavailability: 83%
[18]
  Ratio: 4.5
[19]
  Cmax/dose: 0.03 µM·kg/mg
[20]
  AUC/dose: 31 µM·kg·min/mg
[21]
  Cmax/dose: 0.05 µM·kg/mg
[22]
  Cmax: 810 nM
[23]
  Tmax: 1.7 h
[24]
  AUCt: 2.42 µM·h
[25]
  AUC: 2856 µM·min
[26]
  Cmax: 40 nM
[27]
  IC50: 23 nM
[28]
  solubility thermodynamic at 20 h: 200 µM (≈ 85.3 µg/mL)
[29]
  IC50: 60 nM
[30]
  CC50: 23000 nM
[31]
  IC50: 24000 nM
[32]
  AUC: 5142 µM·min
[33]
  Tmax: 12.5 h
